In ChEMBL document CHEMBL4270489, “Synthesis and in vitro and in vivo antitumour activity study of 11-hydroxyl esterified bergenin/cinnamic acid hybrids” (Eur J Med Chem, 2017):

How the values were obtained:
[1] = tested on: MCF7; test: Antiproliferative activity against human MCF7 cells incubated for 48 to 72 hrs by MTT assay; assay type: functional, cell-based
How it was run: (§1)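 MTT assay. Cells were grown in DMEM with 10% heat-inactivated FBS at 37°C under 5% CO₂. They were seeded at 5000/well in 5% FBS DMEM for 24 h, then given compound in DMSO at 0.1, 1, 10 and 100 µmol/L for 72 h (the table footnote says 48 h). MTT was added for 4 h, formazan was dissolved in DMSO and read at 570 nm. IC₅₀ was from ≥3 independent runs; >100 μM was given if 50% inhibition was not reached.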

[2] = tested on: SGC-7901; test: Antiproliferative activity against human SGC7901 cells incubated for 48 to 72 hrs by MTT assay; assay type: functional, cell-based; how it was run: as §1
[3] = tested on: A549; test: Antiproliferative activity against human A549 cells incubated for 48 to 72 hrs by MTT assay; assay type: functional, cell-based; how it was run: as §1
[4] = tested on: HepG2; test: Antiproliferative activity against human HepG2 cells incubated for 48 to 72 hrs by MTT assay; assay type: functional, cell-based; how it was run: as §1
[5] = tested on: PC-3; test: Antiproliferative activity against human PC3 cells incubated for 48 to 72 hrs by MTT assay; assay type: functional, cell-based; how it was run: as §1
[6] = tested on: HepG2; test: Antitumour activity against human HepG2 cells xenografted in Swiss mouse assessed as inhibition of tumor growth at 20 mg/kg, ip dosed every day for 14 days; assay type: functional; details: 336 h, read-out: TGI
How it was run: (§2)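 Female Swiss mice (20-22 g) received 3×10⁶ HepG2 cells subcutaneously in the right flank. After 7-21 days they were randomised into groups of 6, including a saline control, and given daily intraperitoneal injections for 14 days. Body weight was recorded daily. Mice were killed on day 14, and tumour wet weight gave the % inhibition. Data are mean ± S.E.M.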

[7] = tested on: Mus musculus; test: Toxicity in Swiss mouse xenografted with human HepG2 cells assessed as reduction in body weight at 20 mg/kg, ip dosed every day for 14 days; assay type: organism-based; details: in vivo, 336 h; how it was run: as §2

Structure (SMILES) | IC50 [1] [µM] | IC50 [2] [µM] | IC50 [3] [µM] | IC50 [4] [µM] | IC50 [5] [µM] | inhibition in vivo at 20 mg/kg [6] [%] | Activity [7]
COc1c(O)cc2c(c1O)[C@@H]1O[C@H](COC(=O)/C=C/c3ccc(C)c(C)c3)[C@@H](O)[C@H](O)[C@H]1OC2=O | 59.5 | > 100 | > 100 | > 100 | > 100 |  | 
COc1c(O)cc2c(c1O)[C@@H]1O[C@H](COC(=O)/C=C/c3ccc([N+](=O)[O-])cc3)[C@@H](O)[C@H](O)[C@H]1OC2=O | > 100 | > 100 | > 100 | > 100 | > 100 |  | 
COc1ccc(/C=C/C(=O)OC[C@H]2O[C@H]3c4c(cc(O)c(OC)c4O)C(=O)O[C@@H]3[C@@H](O)[C@@H]2O)cc1 | 18.7 | 15.9 | 26.4 | 29.7 | > 100 |  | 
COc1cc(/C=C/C(=O)OC[C@H]2O[C@H]3c4c(cc(O)c(OC)c4O)C(=O)O[C@@H]3[C@@H](O)[C@@H]2O)cc(OC)c1OC | 11.7 | 7.53 | 5.46 | 6.62 | 12.1 |  | 
COc1c(O)cc2c(c1O)[C@@H]1O[C@H](COC(=O)/C=C/c3cc([N+](=O)[O-])cc([N+](=O)[O-])c3)[C@@H](O)[C@H](O)[C@H]1OC2=O | > 100 | > 100 | > 100 | > 100 | > 100 |  | 
COc1cc(/C=C/C(=O)OC[C@H]2O[C@H]3c4c(cc(O)c(OC)c4O)C(=O)O[C@@H]3[C@@H](O)[C@@H]2O)cc(OC)c1 | 6.25 | 27.8 | 12.3 | 16.8 | 26.3 |  | 
COc1c(O)cc2c(c1O)[C@@H]1O[C@H](COC(=O)/C=C/c3ccc(C)cc3)[C@@H](O)[C@H](O)[C@H]1OC2=O | 20.2 | 11.4 | 10.3 | > 100 | 30.2 |  | 
O=c1[nH]cc(F)c(=O)[nH]1 [FLUOROURACIL] | 7.67 | 13.2 | 10.7 | 17.4 | 38.6 | 52.2 | Toxic
